# Screening results (PubChem)
# JMJD2C inh = inhibitors of GASC-1 histone demethylase, primary screen, biochemical, fluorescence, DELFIA europium | Lysine-specific demethylase 4C (Homo sapiens), Q9H3R0 | GST-JMJD2C(1-420) H3K9me3 demethylation | inhibition, % at 2.35 µM | hit rate 0.069% among 330,000 | AID 2099, 2009;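 active = more than half of a compound's replicate wells show inhibition beyond 50%, single wells judged on their own value; inconclusive = some, but no more than half, of replicates pass 50% inhibition; inactive = no replicate passes 50% inhibition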;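 also: signal counts dimethyl H3K9 product captured on neutravidin plate; 0% = median of DMSO wells and 100% = 0.3 times that DMSO median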
# A3A deaminase = APOBEC3A ssDNA deaminase inhibitors, primary screen, selectivity assay for APOBEC3G inhibitor project, biochemical, FAM/TAMRA oligo cleavage fluorescence | recombinant A3A, FAM/TAMRA ssDNA deamination fluorescence | inhibition, % at 20 µM | hit rate 0.41% among 330,000;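 active = at least 40% inhibition at 20 µM here, with at most 30% in a related deaminase screen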;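 also: plate controls were A3A with DMSO for no effect and wells lacking A3A enzyme for full effect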
# Target sequence (P31941 whole entry, looked up): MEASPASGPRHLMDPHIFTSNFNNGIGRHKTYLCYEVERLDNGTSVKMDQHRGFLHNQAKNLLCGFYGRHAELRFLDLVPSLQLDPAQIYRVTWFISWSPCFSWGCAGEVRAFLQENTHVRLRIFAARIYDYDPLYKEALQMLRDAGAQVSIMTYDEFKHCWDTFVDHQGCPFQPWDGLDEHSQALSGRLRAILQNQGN
# UCH37 inh = inhibitors of human UCH37 deubiquitinase, primary screen, biochemical, Ub-AMC cleavage, fluorescence; inhibition, % (concentration not given with the values); purified proteasome/UCH37; Ubiquitin carboxyl-terminal hydrolase isozyme L5 (Homo sapiens), Q9Y5K5; hit rate 0.33% among 330,000; AID 588478, 2011;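 active = mean inhibition over replicate wells above about 20%, limit read from the data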;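 also: 0% = compound-free wells with enzyme and 100% = wells lacking proteasome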
# Target sequence (Q9Y5K5 whole entry, looked up): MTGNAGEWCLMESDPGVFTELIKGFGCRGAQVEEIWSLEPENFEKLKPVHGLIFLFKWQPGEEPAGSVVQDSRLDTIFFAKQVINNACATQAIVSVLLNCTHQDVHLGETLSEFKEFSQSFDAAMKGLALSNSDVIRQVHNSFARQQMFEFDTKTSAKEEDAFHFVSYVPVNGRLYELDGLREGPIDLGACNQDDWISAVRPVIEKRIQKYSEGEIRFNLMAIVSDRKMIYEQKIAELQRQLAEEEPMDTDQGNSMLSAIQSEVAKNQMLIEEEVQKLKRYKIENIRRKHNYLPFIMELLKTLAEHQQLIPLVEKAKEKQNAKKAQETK
#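 Material: Human UCH37 enzyme supplied as purified proteasome complex | Schedule: 30 min preincubation with enzyme, 25 min cleavage at room temperature | Detection: AMC fluorescence 355/460 nm | Measure: % inhibition of Ub-AMC cleavage fluorescence | Controls: Wells without proteasome as full block, compound-free enzyme plus substrate as uninhibited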
# APOBEC3G inh = APOBEC3G DNA deaminase inhibitors, primary screen, biochemical, fluorescence, single-stranded DNA substrate, uHTS. DNA dC->dU-editing enzyme APOBEC-3G (Homo sapiens), Q9HC16. inhibition, % at 20 µM. recombinant A3G, ssDNA deamination FAM/TAMRA fluorescence. AID 493012, 2011. hit rate 0.28% among 330,000;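 active = inhibition of at least 40% at 20 µM, with no more than 30% in the related APOBEC3A deaminase screen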;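 also: plate controls were DMSO wells with A3G for no effect and wells lacking A3G enzyme for full effect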
# * marks the source's active call; other numbers are inactive results; ? = inconclusive; nt = not tested or not shown. Sampled rows, rich in hits. Any-hit rate of the full collection: about 0.97%.
SMILES,JMJD2C inh,A3A deaminase,UCH37 inh,APOBEC3G inh
O=C(CCC(=O)OCC(=O)c1ccc(-c2ccccc2)cc1)Nc1cccc2cccnc12,3,1,4,-1
O=C1N=C(N2C=CC(=C3C=CNC=C3)C=C2)/C(=C/N=NC(=O)c2ccccc2)S1,-24,5,24*,4
COc1cccc(N=Nc2c(=O)[nH]n3c(=O)c4c([nH]c23)CCC4)c1,9,20,20*,11
CC(=O)Nc1ccc(NC2=CC(=NS(=O)(=O)c3cccs3)c3ccccc3C2=O)cc1,nt,nt,29*,nt
FC(F)(F)c1ccc(/C=N/n2c(COc3ccccc3)n[nH]c2=S)cc1,18,-2,nt,36
CN1c2ccccc2C(O)=C(C(=S)Nc2ccccc2)S1(=O)=O,?,-3,16,-1
C#CCOCCOCCOCCNc1nc(N2CCN(C(=O)[C@H](CCCCN)n3cc([C@@H](N)[C@H](C)CC)nn3)CC2)nc(N2CCN(C(=O)[C@H](CCC(=O)O)n3cc([C@@H](N)CCSC)nn3)CC2)n1,52*,-6,5,-5
CC12CCC(CC1=NOC(=O)c1cccc([N+](=O)[O-])c1)C2(C)C (stereo not given),nt,nt,0,nt
Cc1cc2c(cc1C)C(=O)C(Br)=C(N)C2=O,nt,nt,4,nt
CN1CCN(c2nc3ccccn3c(=O)c2/C=C(\C#N)S(=O)(=O)c2ccc(Cl)cc2)CC1,90*,-7,4,-4
Cn1c(=O)c2c(ncn2CC(=O)NN=C/C(Br)=C/c2ccccc2)n(C)c1=O,nt,nt,5,nt
COc1ccc2c(CCNC(=O)c3ccc([N+](=O)[O-])cc3)c[nH]c2c1,7,-2,27*,-6
Cc1ccccc1NC1=C/C(=N\S(=O)(=O)c2ccc(C(=O)O)cc2)c2ccccc2C1=O,9,1,94*,-5
O=C(CNS(=O)(=O)c1ccccc1)NN=Cc1ccc(O)cc1,nt,nt,2,nt
c1ccc(Cc2nn3c(C4COc5ccccc5O4)nnc3s2)cc1 (stereo not given),2,4,2,16
CCn1c(=O)c(C)nn2c3ccccc3nc12,4,-5,3,3
Nc1scc2c(C(=O)NN=Cc3ccc(Cl)cc3)nn(-c3ccccc3)c(=O)c12,nt,nt,9,nt
CN1CCN(c2ccc([N+](=O)[O-])cc2C=NNC(=O)c2cccc([N+](=O)[O-])c2)CC1,nt,nt,1,nt
O=[N+]([O-])c1ccc(C[n+]2cccc3ccc4cccnc4c32)cc1,-4,16,2,2
CON=Cc1cc([N+](=O)[O-])ccc1Sc1ccc(C)cc1,nt,nt,5,nt
CC(=O)c1c(C)[nH]c(C(=O)CN(C)CC(=O)Nc2ccccc2Cl)c1C,-4,0,5,-6
CCC(=O)NC1=C(NC(C)c2ccccc2)C(=O)c2ccccc2C1=O (stereo not given),-5,-1,3,0
O=C(NNC1CC(=O)N(c2ccc(Cl)cc2)C1=O)c1ccccc1Cl (stereo not given),3,-2,2,-2
CC1CCN(S(=O)(=O)c2ccc3[nH]c(=O)[nH]c3c2)CC1,58*,0,3,-5
Cc1cc(C)n2[nH]c(=O)c(N=Nc3ccc(S(N)(=O)=O)cc3)c2n1,4,2,25*,4
SMILES,JMJD2C inh,A3A deaminase,UCH37 inh,APOBEC3G inh
Cc1ccc(-c2csc3nc4cc(C(=O)NC5CCC(O)CC5)ccc4c(=O)n23)cc1 (stereo not given),67*,-1,-24,-5
C[C@@H](NC(=O)Cn1cnc2c(OCc3ccccc3)ncnc21)c1cccc2ccccc12,59*,1,1,-2
Cc1ccc(S(=O)(=O)NCCC(=O)N2CCN(c3cccc(Cl)c3)CC2)cc1C,32,3,1,10
O=C(Cn1nc(Cc2ccncc2)c2ccccc2c1=O)N1CCc2ccccc2C1,-4,-3,20*,-4
C=CCn1c(SCc2nc3c(c(=O)[nH]c(=O)n3CCCC)n2CCC)nnc1-c1ccccc1,0,3,29*,-7
Nc1nnn(CC(=O)NN=Cc2cn[nH]c2-c2ccccc2)n1,nt,nt,2,nt
Cc1n[nH]c(=O)nc1NN=Cc1ccc(O)c([N+](=O)[O-])c1,nt,nt,21*,nt
C#CCOCCOCCOCCNc1nc(N2CCN(C(=O)[C@H](CCCCN)n3cc(C(N)CO)nn3)CC2)nc(N2CCN(C(=O)[C@H](CCC(=O)O)n3cc(C(N)[C@H](C)CC)nn3)CC2)n1 (stereo not given in full),5,-2,5,-9
CC(=O)Oc1ccc2oc(/C=C/N(C)C)c([N+](=O)[O-])c2c1,2,4,22*,-2
CCCC=NNC(=O)c1ccccc1O,nt,nt,-13,nt
Cc1ccc(-c2nnc3sc(C4COc5ccccc5O4)nn23)cc1 (stereo not given),13,6,2,-1
COc1ccc(C)cc1Nc1n[n+](C)c(-c2ccc(O)cc2O)s1,1,-2,23*,-7
Brc1ccc(NN=C(N=Nc2nn[nH]n2)c2ccccc2)cc1,nt,nt,22*,nt
COc1cc(C=NNC(=O)/C(=C/c2ccccc2)CCO)ccc1O,nt,nt,4,nt
COc1ccc(C=NNC(=O)c2cc(-c3ccccc3)nc3ccccc23)c(C(=O)O)c1OC,nt,nt,10,nt
CN(c1ccccc1)c1ccc(C=NN2CCOCC2)cc1,nt,nt,7,nt
c1csc(-c2nn3c(Cn4nnc5ccccc54)nnc3s2)c1,-3,2,-5,-3
COc1ccc(C(C(=O)NCCC(C)C)N(CCO)C(=O)c2snc(C(N)=O)c2N)cc1OC (stereo not given),-3,-7,-34,-6
COc1ccc(N2CCN(C(CNC(=O)C(=O)NCc3cccnc3)c3ccco3)CC2)cc1 (stereo not given),1,12,4,-3
COc1ccc(/C=C2\Sc3ccc(C(=O)N4CCCC4)cc3N(C)C2=O)cc1OC,53*,-3,4,-6
COc1ccc(C=NNC(=O)c2ccc3nc[nH]c3c2)c(OC)c1OC,nt,nt,5,nt
Cc1ccc(NC(=S)C2=C(O)c3ccccc3N(C)S2(=O)=O)cc1,15,-5,21*,-1
CN1c2ccsc2C(O)=C(C(=S)Nc2ccccc2)S1(=O)=O,-7,-2,21*,-2
Cc1csc(NN=Cc2ccc(O)c([N+](=O)[O-])c2)n1,nt,nt,20*,nt
CC(CN1CCCC1)OC(=O)COc1ccccc1 (stereo not given),50*,22,-1,0
Cn1c(=O)c(-c2ccccc2)nn2c3ccccc3nc12,52*,-4,2,-3
CCCCCCC(=O)NN=C1CCCc2ccccc21,nt,nt,1,nt
O=C(Cc1cccc([N+](=O)[O-])c1)Nc1ccc(C(=O)N2CCOCC2)cc1,-1,-4,29*,-5
COc1ccc(N2Cc3ccccc3C2=NC(=O)Nc2ccccc2)cc1,nt,nt,-37,nt
Cc1cc(C(=O)CSc2nnc(N)s2)c(C)n1CCc1ccc(Cl)cc1,-8,-2,4,-6
